Hits are enriched below; roughly 2.1% of the tested compounds scored in any of these assays.
HCV NS3 hel inh: blocks Hepatitis C virus NS3 helicase unwinding; 290,000 tested, 0.56% active; inhibition, % at 10.9 µM; NS3 helicase DNA unwinding, Cy5 molecular beacon fluorescence;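 active = inhibition above the mean of all tested compounds plus 3 SD, set per campaign, cut at about 35% in these data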
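Assay system – hepatitis C virus NS3 helicase domain fragment enzyme · Buffer or medium – MOPS pH 6.5, MgCl2, DTT, Tween20, BSA · Reagent – Cy5/quencher beacon DNA duplex and ATP to start · Compound – single 10.9 µM dose · Timing – 1 h at 25 °C · Technique – Cy5 beacon fluorescence read at start and 1 h · Measure – % inhibition of unwinding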
EBNA-1 inh: blocks EBNA-1 binding to DNA | EBNA-1 DNA binding, fluorescence polarization | inhibition, % at 14.8 µM | 300,000 tested, 0.34% active; in the data active = inhibition above about 28%
PABP1 MLLE inh: inhibitors of microRNA-mediated deadenylation, human PABP1 MLLE binding; 360,000 tested, 0.36% active; inhibition, % at 20 µM; AID 588489; GST-MLLE / FITC-PAM2 fluorescence polarization; in the data active = inhibition above about 35%, passing the limit was not always enough
ZTA DNA inh: blocks Epstein-Barr virus ZTA, an EBNA-1 counter-screen; P03206; ZTA-DNA binding, fluorescence polarization; inhibition, % at 11 µM; 320,000 tested, 0.15% active; in the data active = inhibition above about 33%
Target sequence (P03206 whole entry, looked up): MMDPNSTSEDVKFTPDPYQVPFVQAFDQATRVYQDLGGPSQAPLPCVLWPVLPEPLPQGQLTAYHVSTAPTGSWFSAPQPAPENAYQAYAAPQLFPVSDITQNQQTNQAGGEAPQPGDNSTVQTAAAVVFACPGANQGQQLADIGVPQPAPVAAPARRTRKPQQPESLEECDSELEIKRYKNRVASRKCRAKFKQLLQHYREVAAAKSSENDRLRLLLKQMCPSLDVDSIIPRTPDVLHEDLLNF
PABP polyA inh: PABP-poly(A) binding inhibition. P11940. PABP-poly(A) RNA binding, fluorescence polarization. inhibition, % at 35 µM. 290,000 tested, 1% active. AID 2014;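 note: calls also rest on retests at 20 µM and on dose response follow-up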
eIF4H inh: inhibitors of RNA binding by human eIF4H; Q15056; eIF4H fluorescence polarization binding assay; inhibition, % at 35 µM; 290,000 tested, 0.94% active; AID 2012;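 note: calls also rest on retests at 20 µM and on dose response follow-up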
Of the large screens only hits and unclear results are named; the others gave an inactive call. Unless noted, the rule behind the calls is not given here.

Cc1nc(SCC(=O)N2CCOCC2)c2c3c(sc2n1)CCC3	none (no result: HCV NS3 hel inh, EBNA-1 inh, ZTA DNA inh, PABP polyA inh, eIF4H inh)
O=S(=O)(Nc1ncccn1)c1ccc(F)cc1	none (no result: EBNA-1 inh, ZTA DNA inh)
CC(C)NC(=O)CSc1nccc(-c2cccs2)n1	none
Cc1cc(/C([O-])=C(/C(=S)Nc2ccccc2)[n+]2ccccc2)c(C)n1-c1ccccc1	PABP polyA inh 63, eIF4H inh 61
CCc1nnc(NC(=O)CSc2sc3c(O)cc(=O)[nH]c3c2C#N)s1	PABP polyA inh 76, eIF4H inh 90
O=[N+]([O-])c1cccc(C=Nc2cccc3ccccc23)c1O	none
CCn1c(=N)c(S(=O)(=O)c2ccc(Cl)cc2)cc2c(=O)n3ccccc3nc21	PABP polyA inh 104.8, eIF4H inh 83.1 (no result: PABP1 MLLE inh)
C=C1CCC[C@]2(C)C[C@H]3OC(=O)C(CNCC(C)C)[C@H]3CC12 (stereo not given in full)	none
O=C(O)c1ccc2c(c1)C(=O)N(N1C(=O)c3ccccc3C1=O)C2=O	PABP polyA inh 122.4
Cc1ccc(N=Cc2cccc(O)c2O)c(C)c1	PABP polyA inh 30.8, eIF4H inh 99.2
CCn1c(O)c(C#N)c(C)cc1=O	eIF4H inh 77.8
Cc1cccc(Nc2nnc(SCC3CCCCO3)s2)c1C (stereo not given)	eIF4H inh 1.8
COc1cc(NC(=O)c2c(Cl)cnn2C)c(OC)cc1Cl	none
C=CS(=O)(=O)c1c2cc(OC)ccc2nc2ccc(OC)cc12	none (no result: HCV NS3 hel inh, EBNA-1 inh, ZTA DNA inh, PABP polyA inh, eIF4H inh)
COc1ccc2[nH]c3c(=O)n(Cc4ccc(C(=O)NCC5CCCO5)cc4)c(=S)[nH]c3c2c1 (stereo not given)	PABP polyA inh active, eIF4H inh 61
CCN(CC)CC(O)Cn1c(-c2cccc(Cl)c2)nc2cc(C)c(C)cc21 (stereo not given)	none
COc1ccc2c(COC(=O)[C@H](C)NS(=O)(=O)c3ccccc3F)cc(=O)oc2c1	none (no result: HCV NS3 hel inh, EBNA-1 inh, ZTA DNA inh, PABP polyA inh, eIF4H inh)
COC(=O)c1sc(NC(=O)COc2cccc(C)c2)nc1C	none
O=C(CSc1ccccn1)Nc1cccc2ccccc12	PABP polyA inh 59, eIF4H inh 1.8
CC(C)c1nc(SCC(=O)c2ccc(F)cc2)c2ccccc2n1	PABP1 MLLE inh 37.5
O=C(CC12CC3CC(CC(Br)(C3)C1)C2)NC1=NCCS1	none
CC(C)C1NC2(C(=O)c3ccccc3C2=O)C2C(=O)N(c3ccc(F)cc3)C(=O)C12 (stereo not given)	PABP polyA inh 38.6, eIF4H inh 50.6
COc1ccc(NC(=S)N/N=C/c2ccc(F)cc2)cc1OC	PABP1 MLLE inh 45.2
Cc1c(Cl)cccc1NC(=O)C1CC2CCC1C2 (stereo not given)	none (no result: HCV NS3 hel inh, PABP polyA inh, eIF4H inh)
COc1ccc(/C=C2/C(=O)OCc3cc(OC)c(OC)cc32)cc1	PABP polyA inh 104.0, eIF4H inh active
N#CC1=C(N)C(C#N)(C#N)C(c2cccnc2)C2CC(c3ccccc3)CC=C12 (stereo not given)	PABP polyA inh 77.2, eIF4H inh inconclusive
Cc1ccc(NCC(=O)c2ccccc2)cc1Cl	none
COc1ccc(CCNc2nc(-c3ccc(F)cc3)c(CC(=O)O)s2)cc1OC	PABP polyA inh 35
COc1cccc(-n2nnc3c(=O)n(Cc4ccc(C)cc4)cnc32)c1	none
COc1ccc2c(C(=O)CN3CCN(c4ccccc4)CC3)c[nH]c2c1	PABP polyA inh 70, eIF4H inh 69
CCCCC(=O)Nc1ccc(NC(=S)NC(=O)CC(C)C)cc1OC	PABP polyA inh 75, eIF4H inh active
O=C1CC(=O)Nc2cc(S(=O)(=O)N3CCN(c4ccc([N+](=O)[O-])cc4)CC3)ccc2N1	eIF4H inh 70
O=C(CCCCN1CCCCC1)c1ccccc1	none (no result: HCV NS3 hel inh, PABP polyA inh, eIF4H inh)
CCOc1cc(C(N)=O)cc(OCC)c1OCC	none
Cc1cc(NCC2CCCO2)n2c(nc3ccccc32)c1C#N (stereo not given)	PABP polyA inh 95.6, eIF4H inh 60.6
COc1ccc(CCNc2nc(C)c(C(C)=O)s2)cc1OC	PABP1 MLLE inh 40
c1ccc(-n2ncc3cccnc32)cc1	none
COc1cc2ccc3c(CCN(C)C)cc(OC)c(OC)c3c2cc1OC	PABP polyA inh 58.4
C=CCOc1ccc(C2OC34CCCCC3C(C#N)(C#N)C2(C#N)C(=N)O4)cc1 (stereo not given)	PABP polyA inh 104, eIF4H inh 84
CC(=O)N(Cc1ccccc1)Cc1cn(CCC#N)nc1-c1cccc([N+](=O)[O-])c1	none
COc1ccc(/C=C/C(=O)Oc2ccc(/C=N/NC(=O)COc3c(C)cccc3C)cc2)cc1	none
OCCN(CCO)c1ncnc2c1sc1nc(N3CCOCC3)c3c(c12)CCCC3	none
N#Cc1c(-c2ccccc2)nc(SCC(=O)N(c2ccccc2)c2ccccc2)[nH]c1=O	none
Cc1nc(N2CCC3(CC2)OCCO3)c2nnn(Cc3ccccc3F)c2n1	none
CON/C=N/C(=S)Nc1ncc(C(F)(F)F)cc1Cl	PABP1 MLLE inh 42.1
O=C(O)c1ccc(NC2=C(Cl)C(=O)c3ccccc3C2=O)cc1	PABP1 MLLE inh 47.0
COc1ccc(C(=O)Nc2ccc3nc4n(c(=O)c3c2)CCCC4)cc1[N+](=O)[O-]	PABP polyA inh 86 (no result: PABP1 MLLE inh)
COc1ccc(NC(=O)c2cc3c(s2)CCC3)cc1S(=O)(=O)N1CCOCC1	eIF4H inh 100.2
O=[N+]([O-])c1cc2c(cc1/C=N/n1c(-c3ccccc3)n[nH]c1=S)OCO2	eIF4H inh 59
COc1cc(OC)cc(C(=O)NCC(=O)OCC(=O)N2c3ccccc3NC(=O)C2(C)C)c1	none
Cc1cc(O)c(CN(C)C)c2c1C(=O)/C(=C/c1ccco1)O2	PABP polyA inh 71, eIF4H inh 94
COCC(=O)NCc1ccc2c(c1)cc(C)n2C	none
Nc1cc(Cl)ccc1Oc1ccc(Cl)cc1	none
CCOC(=O)CSc1nc(C2CC2)nc2ccccc12	PABP1 MLLE inh 36.5
Cc1ccc(S(=O)(=O)N[C@H](C(=O)Oc2ccc3c(C(F)(F)F)cc(=O)oc3c2)c2ccccc2)cc1	PABP1 MLLE inh 36.4
Cc1ccc(C(N)=S)c(C)c1	PABP1 MLLE inh 40 (no result: PABP polyA inh, eIF4H inh)
COc1ccc(-n2c(Cc3cccs3)nnc2SCC(=O)Nc2ccc3c(c2)OCCO3)cc1	none
CCOC(=O)c1c(/N=C/c2cccc([N+](=O)[O-])c2O)sc(C)c1C	PABP1 MLLE inh 51
O=S(=O)(O)Sc1ccccc1	none (no result: HCV NS3 hel inh, EBNA-1 inh, ZTA DNA inh, PABP polyA inh, eIF4H inh)
COc1ccc(N(CC(=O)N2CCCC2)S(C)(=O)=O)cc1	none
CC(C)(O)CCCC(C)(O)c1ccc(C(=O)O)cc1O (stereo not given)	eIF4H inh 84 (no result: HCV NS3 hel inh)
CC1=C(C(=O)O)N2C(=O)C(NC(=O)c3ccccc3Cl)C2SC1 (stereo not given)	none
COc1ccc(CN2CCN(c3nc4ccccc4s3)CC2)cc1	none (no result: EBNA-1 inh, ZTA DNA inh)
O=C(O)COc1ccccc1C(Nc1ccccn1)c1cc(Cl)c2cccnc2c1O (stereo not given)	PABP polyA inh 6.4, eIF4H inh 54

Screening data (PubChem BioAssay)
